# Source: PubChem BioAssay
# In the library only some 4.8% were active in any assay of this set; here they are far more common.
# ATG4B inh = blocks human ATG4B protease cleavage of LC3 substrate; Q9Y4P1; ATG4B cleavage of LC3-PLA2, NBD-HPC fluorescence, 1 h; inhibition, % at 8.33 µM; 340,000 tested, 0.51% active; in the data active means inhibition above about 40%
# Target sequence (Q9Y4P1 whole entry, looked up): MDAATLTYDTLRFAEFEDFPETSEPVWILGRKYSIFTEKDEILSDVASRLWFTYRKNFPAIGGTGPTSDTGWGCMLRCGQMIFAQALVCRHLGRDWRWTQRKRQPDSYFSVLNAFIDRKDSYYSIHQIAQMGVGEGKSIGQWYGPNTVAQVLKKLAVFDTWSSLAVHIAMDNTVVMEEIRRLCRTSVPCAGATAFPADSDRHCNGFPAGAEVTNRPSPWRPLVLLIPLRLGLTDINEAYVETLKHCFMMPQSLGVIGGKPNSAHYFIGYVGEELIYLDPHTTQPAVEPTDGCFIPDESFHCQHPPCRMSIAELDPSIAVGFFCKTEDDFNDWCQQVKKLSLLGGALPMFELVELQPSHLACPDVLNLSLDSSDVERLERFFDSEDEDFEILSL
# NALP3 yeast inh = blocks the NALP3 inflammasome reconstituted in yeast; Yeast reconstituted NLRP3/ASC/caspase-1, beta-gal luminescence, 24 h; 330,000 tested, 0.39% active; inhibition, % at 10 µM;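 active means inhibition of 50% or more; inactive means inhibition below 50%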;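 further: plate controls were induced DMSO wells for no effect and uninduced yeast grown without galactose for full effect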
# NALP1 yeast inh = NALP1 inhibition. S. cerevisiae NALP1/ASC/caspase-1 growth, X-gal OD620, 72 h. inhibition, % at 10 µM. 280,000 tested, 0.61% active. AID 2071; in the data active means inhibition mostly above about 24%, no sharp cut-off; inactive means mostly below about 32%
# Calb FLC = C. albicans growth modulation with fluconazole | C. albicans CaCi-2 (fluconazole-resistant clinical isolate) + fluconazole, Alamar Blue growth, 48 h | growth inhibition, % (concentration not given with the values) | 300,000 tested, 0.57% active;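 active means growth inhibition above about 58% in most replicates, limit read from the data, passing the limit was not always enough; inconclusive means exactly half the replicates above a set limit; inactive means most replicates below a set limit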;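 further: all wells also contain fluconazole at 8 µg/ml as a sub-toxic cotreatment; 0% = median of DMSO wells and 100% = median of geldanamycin control wells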
# UCH37 DUB inh = blocks the human deubiquitinase UCH37 | Q9Y5K5 | purified proteasome/UCH37, Ub-AMC cleavage fluorescence | inhibition, % (no concentration beside the values) | 330,000 tested, 0.33% active;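 active means mean inhibition over replicate wells above about 20%, limit read from the data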;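 further: 0% = compound-free wells with enzyme and 100% = wells lacking proteasome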
#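 Schedule: 30 min plus 25 min, room temperature / Material: human UCH37 within purified proteasomes / Technique: AMC fluorescence intensity at 355/460 nm / Buffer or medium: pH 7.4 Tris-HCl (50 mM) with ovalbumin, ATP-MgCl2, DTT / Controls: wells without proteasome as full block, compound-free enzyme plus substrate as uninhibited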
# ALR inh = inhibitors of human sulfhydryl oxidase ALR. P55789. purified ALR, DTT oxidation, H2O2 HRP-luminol luminescence. inhibition, % (test concentration not listed). 290,000 tested, 3.8% active;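 active means mean replicate inhibition above about 79%, with every replicate also reaching it, limit read from the data; inconclusive means only one of the two criteria met; inactive means mean below limit and not every replicate reaching it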
# An asterisk follows results filed as active; ? = inconclusive; . = no result shown.
SMILES,ATG4B inh,NALP3 yeast inh,NALP1 yeast inh,Calb FLC,UCH37 DUB inh,ALR inh
C=CC(=O)Nc1sc2c(c1C(N)=O)CCCC2,2.2,20.5,.,70.4,-0.7,?
COc1ccc(C(C[N+](=O)[O-])c2c(-c3ccccc3)cc3ccccn23)cc1OC (configuration not stated),9.4,16.4,8.3,10.7,-9.6,9.0
COc1ccc(NC(=O)CSc2nccn2C)cc1S(N)(=O)=O,-9.2,0.2,21.9,3.6,0.1,98.7*
O=C(NN=Cc1cccc(O)c1)c1ccc(NC(=O)C2CCCCC2)cc1,.,.,.,.,3.1,.
Cc1cnn(-c2cc(NN=Cc3ccc(F)cc3)ncn2)c1,.,.,.,.,5.0,.
O=C(NN=C/C(Cl)=C/c1ccccc1)c1ccco1,.,.,.,.,12.3,.
Cc1cc(C)c2c(=O)[nH]c(SCC(=O)c3ccc(C)c(C)c3)nc2n1,0.7,2.6,15.9,4.0,1.9,98.4*
CC1(C)CC(Nc2ccc(Nc3ccccc3)cc2)CC(C)(C)N1,0.6,.,13.1,-0.3,.,99.0*
C=CCOc1c(Br)cc(CNn2cn[nH]c2=S)cc1OC,-0.7,19.0,-33.7,46.2,4.2,92.4*
O=C(CNCC1CCCO1)Nc1ccc([N+](=O)[O-])cc1C(=O)Nc1ccccc1F (configuration not stated),-9.5,7.4,-3.7,11.1,6.0,.
O=C(Cc1ccc(Cl)cc1)Nc1ccc(Br)cc1,-6.6,31.3,-5.5,41.8*,4.6,-4.0
O=C1NN(c2ccccc2)C(=O)/C1=C\c1coc2ccc(O)cc2c1=O,-0.2,12.3,.,-1.6,.,99.3*
S=c1[nH]nc(-c2ccncc2)n1N=C/C=C/c1ccco1,.,.,.,.,15.3,.
O=C(c1ccccc1)c1coc2ccc(O)c(Cl)c12,4.2,-24.3,9.3,30.4,4.1,99.0*
COc1ccc(NC2CCCN(C(=O)c3oc(C)cc3C)C2)cc1OC (configuration not stated),2.6,8.3,6.5,-18.1,2.8,99.5*
Cc1nc2ccc(NC(=O)COc3ccccc3)cc2s1,-1.4,.,3.1,107.7*,-0.3,.
Cn1cccc1/C=N/n1c(-c2ccc(Cl)cc2Cl)n[nH]c1=S,-0.2,15.8,22.6,-6.4,.,97.0*
COc1ccc(C=NNC(=O)c2ccc(CSc3nncn3C)cc2)cc1OC,.,.,.,.,3.1,.
Cc1cccc(-n2c(SCc3cc(=O)n4ccsc4n3)nc3ccccc3c2=O)c1,4.3,11.9,5.9,6.8,5.9,-28.2
O=C(NCc1ccco1)c1ccc2c(c1)N(Cc1ccccc1)CCS2,0.2,-1.3,15.5,3.5,-237.8,97.8*
O=C(NN=Cc1cccs1)c1ccc2ccccc2c1,.,.,.,.,1.4,.
COc1cc(NC(=O)CC(C)=NNC(=O)c2ccccn2)c(OC)cc1Cl,.,.,.,.,4.2,.
Cc1ccc(CN2C(=O)CCSc3ccc(Cl)cc32)cc1,4.2,11.1,35.5*,12.6,4.6,.
C[C@]12C=CC(=O)C=C1CCC1C2CC[C@@]2(C)C1CCC21OCCO1 (some centres not stated),-3.6,27.1,.,.,1.7,-1.6
Cc1ccccc1Nc1nc(CSc2nnc(-c3ccoc3C)n2C)cs1,-2.3,-6.7,6.9,-3.5,5.7,97.0*
SMILES,ATG4B inh,NALP3 yeast inh,NALP1 yeast inh,Calb FLC,UCH37 DUB inh,ALR inh
C/C(=N\NC(=O)c1c(C)nc2ccccn12)c1ccc(N2CCOCC2)cc1,-1.1,13.3,-0.1,3.3,.,87.1*
CC(=NNC(=O)c1cc(C(C)C)[nH]n1)c1cccs1,.,.,.,.,8.0,.
Cc1ccc(NC(=O)ON=C2CCCCC2c2ccc([N+](=O)[O-])cc2[N+](=O)[O-])cc1 (configuration not stated),.,.,.,.,3.4,.
CCCCOc1ccc(CSc2nc(C)[nH]c2[N+](=O)[O-])cc1[N+](=O)[O-],3.5,11.7,.,39.6,6.4,98.7*
COc1ccc(OCC(=O)NN=C/C=C/c2ccccc2)cc1,.,.,.,.,1.0,.
Oc1cccc(Nc2ncnc3ccccc23)c1,-2.5,-6.7,9.5,-5.1,6.7,71.0
CCn1c(/C=C/c2ccc(O)c(O)c2)nc2ccccc2c1=O,3.6,27.2,-8.2,1.7,-7.4,99.6*
CN(C)c1ccc(CN(Cc2ccco2)C(=O)c2ccco2)cc1,-5.8,25.2,39.3,-30.8,1.9,99.5*
CC1(C)Oc2ccc(C(=O)NN=Cc3ccc(O)cc3)cc2NC1=O,.,.,.,.,1.7,.
CCOC(=O)c1c(CCl)nc2ccccc2c1-c1ccccc1,36.5,10.4,.,3.3,.,95.5*
COc1ccc(NC(=S)Nc2ccc3cn[nH]c3c2)cc1,-6.0,12.9,13.4,14.3,1.2,99.7*
